Test results from ChEMBL document CHEMBL1130283, “Synthesis and structure-activity relationships of nonaromatic taxoids: effects of alkyl and alkenyl ester groups on cytotoxicity” (J Med Chem, 1997).

Legend:
Assay type in all cases: functional, cell-based
MCF7R = test: Inhibition of the growth against human mammary carcinoma 180 fold resistant to doxorubicin (MCF-7-R) cell line after 72 hr exposure
A121 = test: Inhibition of the growth against human Ovarian Carcinoma (A121) cell line after 72 hr exposure; details: A121, 72 h
How it was run: (§1)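 SRB assay. Cells were seeded at 400/well, allowed to attach overnight, and grown in RPMI-1640 with 5% FBS and 5% Nu serum. Compounds were dissolved in DMSO, diluted in medium and applied to triplicate wells for 72 h. Cells were fixed with cold 50% TCA (1 h, 4 °C), stained with 0.4% SRB for 5 min, rinsed with 0.1% acetic acid and solubilized in 10 mM Tris pH 10.5. OD was read at 570 nm. IC50 came from a weighted sigmoid-Emax nonlinear fit.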

MCF7 = test: Inhibition of the growth against human mammary carcinoma (MCF-7) cell line after 72 hr exposure; details: MCF7, 72 h; how it was run: as §1
HT-29 = test: Inhibition of the growth against human Colon Carcinoma (HT-29) cell line after 72 hr exposure; details: HT-29, 72 h; how it was run: as §1
A549 = test: Inhibition of the growth against human non-small-lung carcinoma (A549) cell line after 72 hr exposure; details: A549, 72 h

IC50 (MCF7R) [µM] | IC50 (MCF7) [µM] | IC50 (HT-29) [µM] | IC50 (A549) [µM] | SMILES | IC50 (A121) [µM]
0.14 | 0.0011 | 0.0035 | 0.0029 | CC(=O)OC1C(=O)C2(C)C(O)CC3OCC3(OC(C)=O)C2C(OC(=O)C=C(C)C)C2(O)CC(OC(=O)C(O)C(NC(=O)OC(C)(C)C)c3ccccc3)C(C)=C1C2(C)C (stereo not given) | 0.0027
0.446 | 0.0032 | 0.0085 | 0.012 | C/C=C/C(NC(=O)OC(C)(C)C)C(O)C(=O)OC1CC2(O)C(OC(=O)C3CCCCC3)C3C4(OC(C)=O)COC4CC(O)C3(C)C(=O)C(OC(C)=O)C(=C1C)C2(C)C (stereo not given) | 0.0066
0.026 | 0.0005 | 0.0017 | 0.0013 | CC(=O)OC1C(=O)C2(C)C(O)CC3OCC3(OC(C)=O)C2C(OC(=O)C2CCCCC2)C2(O)CC(OC(=O)C(O)C(C=C(C)C)NC(=O)OC(C)(C)C)C(C)=C1C2(C)C (stereo not given) | 0.0015
0.057 | 0.0018 | 0.0056 | 0.0077 | CC(=O)OC1C(=O)C2(C)C(O)CC3OCC3(OC(C)=O)C2C(OC(=O)C2CCCCC2)C2(O)CC(OC(=O)C(O)C(CC(C)C)NC(=O)OC(C)(C)C)C(C)=C1C2(C)C (stereo not given) | 0.0032
0.038 | 0.0005 | 0.0014 | 0.0009 | CC(=O)OC1C(=O)C2(C)C(O)CC3OCC3(OC(C)=O)C2C(OC(=O)C=C(C)C)C2(O)CC(OC(=O)C(O)C(C=C(C)C)NC(=O)OC(C)(C)C)C(C)=C1C2(C)C (stereo not given) | 0.0009
1.08 | 0.043 | 0.052 | 0.047 | CC(=O)OC1C(=O)C2(C)C(O)CC3OCC3(OC(C)=O)C2C(OC(=O)CC(C)C)C2(O)CC(OC(=O)C(O)C(CC(C)C)NC(=O)OC(C)(C)C)C(C)=C1C2(C)C (stereo not given) | 0.055
0.012 | 0.0006 | 0.0006 | 0.0003 | CC(=O)O[C@H]1C(=O)[C@@]2(C)[C@H]([C@H](OC(=O)c3ccccc3)[C@]3(O)C[C@H](OC(=O)[C@H](O)[C@H](C=C(C)C)NC(=O)OC(C)(C)C)C(C)=C1C3(C)C)[C@]1(OC(C)=O)CO[C@@H]1C[C@@H]2O | 0.0005
> 1 | 0.084 | 0.089 | 0.03 | CC(=O)OC1C(=O)C2(C)C(O)CC3OCC3(OC(C)=O)C2C(OC(=O)C=C(C)C)C2(O)CC(OC(=O)C(O)C(CC(C)C)NC(=O)OC(C)(C)C)C(C)=C1C2(C)C (stereo not given) | 0.054
0.591 | 0.01 | 0.059 | 0.049 | CC(=O)OC1C(=O)C2(C)C(O)CC3OCC3(OC(C)=O)C2C(OC(=O)C2CCCCC2)C2(O)CC(OC(=O)C(O)C(NC(=O)OC(C)(C)C)C3CCCCC3)C(C)=C1C2(C)C (stereo not given) | 0.043
0.412 | 0.0018 | 0.0056 | 0.0057 | CC(=O)OC1C(=O)C2(C)C(O)CC3OCC3(OC(C)=O)C2C(OC(=O)C2CCCCC2)C2(O)CC(OC(=O)C(O)C(NC(=O)OC(C)(C)C)c3ccccc3)C(C)=C1C2(C)C (stereo not given) | 0.0048
0.589 | 0.011 | 0.016 | 0.014 | CC(=O)OC1C(=O)C2(C)C(O)CC3OCC3(OC(C)=O)C2C(OC(=O)CC(C)C)C2(O)CC(OC(=O)C(O)C(C=C(C)C)NC(=O)OC(C)(C)C)C(C)=C1C2(C)C (stereo not given) | 0.017
